What all share (conditions): in vivo
Series [1] has as its system Mus musculus. Put plainly: Biodistribution in mice heart, after 1 hr of intravenous administration of 1-2 ug of compound (entrapped in bovine brain sphingomyelin/ cholesterol multilamellar vehicles). The series is classed as ADME, organism-based. In outline:
(§1)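 BALB/c mice (about 25 g), 3–5 per group, given 50–100 μL tail-vein injection of 111In-labeled conjugate entrapped in SM/CH (2:1 mol/mol) multilamellar vesicles, approx. 100 000 cpm; dose 1–2 μg phospholipid/g body weight. Killed by cervical dislocation at set times; blood, cumulative excretion and rinsed, blotted, weighed tissues γ-counted, blood background subtracted. Result is % injected dose ± SD.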

Series [2] relates to Mus musculus. Nature of the series: Biodistribution in mice fat, after 1 hr of intravenous administration of 1-2 ug ofcompound (entrapped in bovine brain sphingomyelin/ cholesterol multilamellar vehicles). The series is classed as ADME, organism-based. In outline:
as §1

In series [3] the test system is Mus musculus. Nature of the series: Biodistribution in mice spleen, after 1 hr of intravenous aadministration of 1-2 ug of compound (entrapped in bovine brain sphingomyelin/ cholesterol multilamellar vehicles). The class given is ADME, organism-based. In outline: as §1
Series [4] concerns Mus musculus. Put plainly: Biodistribution in mice kidneys, after 48 hr of intravenous administration of 1-2 ug of compound (entrapped in bovine brain sphingomyelin/ cholesterol multilamellar vehicles). The series is classed as ADME, organism-based, Kidney. In outline:
as §1

Series [5] concerns Mus musculus. Put plainly: Biodistribution of compound in mice blood after 1 hr of intravenous injection. The series is classed as ADME, organism-based. In outline: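 BALB/c mice (about 25 g), n = 4. Free ¹¹¹In- or ⁶⁷Ga-labeled compound (50–100 μL, about 100 000 cpm) was injected into a tail vein. Mice were held in separate cages and killed by cervical dislocation, with blood and cumulative excreta collected. Tissues were rinsed, blotted, weighed and γ-counted, with blood background subtracted (blood volume 8.0%). Values are % injected dose ± SD.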

For series [6], the system named is Mus musculus. Put plainly: Biodistribution in mice lung, after 24 hr of intravenous administration of 1-2 ug of compound (entrapped in bovine brain sphingomyelin/ cholesterol multilamellar vehicles). The class given is ADME, organism-based. Summed up:
as §1

Series [7] concerns Mus musculus. Put plainly: Biodistribution in mice stomach, after 12 hr of intravenous administration of 1-2 ug of compound (entrapped in bovine brain sphingomyelin/ cholesterol multilamellar vehicles). The class given is ADME, organism-based. In outline:
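BALB/c mice (about 25 g), groups of 2–5. Compound ¹¹¹In-loaded into SM/CH (2:1, mol/mol) multilamellar vesicles, given as a single tail-vein injection. Lipid dose was 1–2 μg phospholipid/g body weight, in 50–100 μL carrying about 100 000 cpm. Mice were killed by cervical dislocation. Organs were rinsed, blotted, weighed and γ-counted, with blood background subtracted. Values are % injected dose ± SD.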

The structures appear in SMILES notation. Where “and” joins values, the source holds several entries; their conditions need not be identical. Equal entries are not always repeated.

As for `NCCNC(=O)CN(CCN(CCN(CC(=O)O)CC(=O)O)CC(=O)O)CC(=O)O`, the ID is 0% with Mus musculus [1]; 0.3% in the series with Mus musculus [2]; 3.9% with Mus musculus [3]; 0.4% in the series with Mus musculus [4]; 1.1% and 4.5% in the series with Mus musculus [5]; 0.4% in the series on Mus musculus [6]. In the series with Mus musculus [7], this compound had an ID of 0.2%.

Source of the values: ChEMBL document CHEMBL1124106, “Synthesis of diethylenetriaminepentaacetic acid conjugated inulin and utility for cellular uptake of liposomes” (J Med Chem, 1988).
